Reference: PubChem BioAssay
Activity calls are given as the source filed them.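 Rule for the calls, unless noted: active = fluorescence slope after compound addition differing from the mean of all tested samples at 99.7% confidence, mostly higher but some lower; inactive = the rest.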

Key:
[1] = inhibitors of TNFa-induced NFkB p65 translocation, primary screen, imaging, HUVEC, MLSMR starter and 10KST1 sets (AID 438;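 active = inhibition above 20% together with a positive visual image hit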;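 note: compound added about 3h40 before a 20 min TNFalpha stimulation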;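 for inhibition: signal is the nuclear over cytoplasmic p65 intensity ratio per well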); conditions: HUVEC TNFa-induced p65 nuclear translocation; cell count: measured here: nuclei count (cytotoxicity indicator), at 2.08 µM; inhibition: at 2 µM, stronger effect = higher value, 0% TNFa-plus-vehicle, 100% no-TNFa wells
[2] = inhibitors of E-selectin induction by TNFa, primary screen, imaging, HUVEC, immunofluorescence, MLSMR starter and 10KST1 sets (AID 487;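 active = visually confirmed hit in the image check and inhibition above 20%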;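 for inhibition: signal is fraction of cell area covered by stained E-selectin grains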;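 for nuclei count: 100% = median nuclei count of all wells on the same plate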); conditions: HUVEC TNFalpha-induced E-selectin immunofluorescence imaging, at 2 µM; inhibition: stronger effect = higher value; nuclei count: measured here: cell number, toxicity
[3] = DUSP6 inhibitors restoring Erk phosphorylation by chemical complementation, primary imaging in DUSP6-transfected HeLa (AID 609;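 active = compounds giving at least 50% inhibition in the cell-based MKP-3 phosphatase rescue imaging test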;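 for inhibition: phospho-Erk level distribution per well compared with pooled transfected vehicle control wells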); conditions: HeLa MKP-3 transfected, phospho-Erk imaging KS statistic, at 10 µM, cells stimulated with TPA for 15 min
[4] = molecular target: Dual specificity protein phosphatase 6 (Homo sapiens) (UniProt Q16828); assay: as above; conditions: HeLa MKP-3 transfected, phospho-Erk imaging KS statistic; at 10 µM; stronger effect = higher value; cells stimulated with TPA for 15 min
Chain of Dual specificity protein phosphatase 6 (Homo sapiens) (Q16828 whole entry, looked up): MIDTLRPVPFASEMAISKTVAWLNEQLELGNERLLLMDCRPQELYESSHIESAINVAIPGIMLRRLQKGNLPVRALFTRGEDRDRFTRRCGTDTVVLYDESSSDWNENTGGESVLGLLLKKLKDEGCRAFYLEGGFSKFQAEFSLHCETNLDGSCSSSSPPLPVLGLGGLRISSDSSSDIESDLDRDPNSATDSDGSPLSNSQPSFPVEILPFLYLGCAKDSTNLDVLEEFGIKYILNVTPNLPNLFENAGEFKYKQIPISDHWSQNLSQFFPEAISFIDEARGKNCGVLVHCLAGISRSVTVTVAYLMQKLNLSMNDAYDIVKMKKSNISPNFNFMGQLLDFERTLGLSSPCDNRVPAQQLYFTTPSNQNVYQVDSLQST

[5] = molecular target: Voltage-gated potassium channel subunit beta-2 (Rattus norvegicus) (UniProt P62483); assay: KvBeta enzyme negative modulators, primary screen, biochemical, NADPH fluorescence (AID 622;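 active = fluorescence slope higher than the sample average by over 3 SD, cut at about -0.22 in these data, passing the limit was not always enough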;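 note: slope of raw intensity against log time taken from 70 to 1610 s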); conditions: recombinant KvBeta, 4-cyanobenzaldehyde reduction, at 10 µM, stronger effect = higher value
Chain of Voltage-gated potassium channel subunit beta-2 (Rattus norvegicus) (P62483 whole entry, looked up): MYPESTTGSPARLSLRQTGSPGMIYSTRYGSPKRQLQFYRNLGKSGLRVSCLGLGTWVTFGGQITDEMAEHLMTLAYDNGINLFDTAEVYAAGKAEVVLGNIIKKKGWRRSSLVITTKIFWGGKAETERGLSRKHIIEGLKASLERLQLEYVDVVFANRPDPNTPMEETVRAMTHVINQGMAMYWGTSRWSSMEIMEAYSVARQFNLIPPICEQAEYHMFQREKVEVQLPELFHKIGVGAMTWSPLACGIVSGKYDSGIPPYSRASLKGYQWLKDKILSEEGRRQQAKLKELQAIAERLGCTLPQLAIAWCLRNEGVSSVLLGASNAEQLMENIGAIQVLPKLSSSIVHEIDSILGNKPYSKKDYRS

[6] = molecular target: Voltage-gated potassium channel subunit beta-2 (Rattus norvegicus) (UniProt P62483); assay: KvBeta positive modulators, primary screen, biochemical, NADPH fluorescence (AID 623;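 active = NADPH fluorescence slope more negative than the mean of all samples by about 3 SD, 99.7% confidence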;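 note: fluorescence intensity change per second fitted from 20 to 320 s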); conditions: Recombinant KvBeta, NADPH fluorescence decrease slope, 10 min; at 10 µM; stronger effect = lower value
[7] = molecular target: Muscarinic acetylcholine receptor M4 (Homo sapiens) (UniProt P08173); assay: compounds altering M4/GIRK thallium flux, either direction, primary screen, M4 allosteric agonist project, cell-based, HEK293 M4/GIRK, BTC-AM (AID 625); conditions: at 10 µM, actives lie on both sides;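 note: thallium influx through GIRK channels coupled to M4 in HEK293 cells with BTC-AM dye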
Chain of Muscarinic acetylcholine receptor M4 (Homo sapiens) (P08173 whole entry, looked up): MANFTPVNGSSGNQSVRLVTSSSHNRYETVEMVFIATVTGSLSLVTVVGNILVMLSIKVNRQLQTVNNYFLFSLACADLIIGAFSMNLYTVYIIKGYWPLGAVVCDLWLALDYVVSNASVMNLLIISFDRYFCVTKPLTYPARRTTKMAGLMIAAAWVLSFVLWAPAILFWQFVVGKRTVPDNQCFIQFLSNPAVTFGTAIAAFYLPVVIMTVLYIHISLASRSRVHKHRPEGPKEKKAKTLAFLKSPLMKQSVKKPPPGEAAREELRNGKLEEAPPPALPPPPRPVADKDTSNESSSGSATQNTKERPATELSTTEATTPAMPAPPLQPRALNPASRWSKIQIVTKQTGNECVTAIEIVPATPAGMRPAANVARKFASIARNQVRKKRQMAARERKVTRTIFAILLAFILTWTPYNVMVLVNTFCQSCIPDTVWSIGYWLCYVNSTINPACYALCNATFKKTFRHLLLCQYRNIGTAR
Summary of the method: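 System: HEK293 cells with M4 receptor and GIRK channels | Incubation: Cells overnight at 37 °C, BTC-AM loading 1 h, reads 2 min total | Technique: Kinetic BTC-AM fluorescence sampled at 1 Hz, 10 s pre-addition baseline | Measure: Post-addition slope, 15–24 s, of baseline-normalized fluorescence | Control set: Carbachol positive, DMSO negative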

[8] = inhibitors of larval lipid processing in zebrafish, primary screen, whole organism, PED6 fluorescence, gall bladder and intestine (AID 686;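 active = a full or partial loss of lipid-probe fluorescence in the fish gall bladder, intestine or both, judged by eye; inactive = no fluorescence loss, or compound toxic to the fish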;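 note: larvae 5 to 7 days old with five fish per well; signal comes from phospholipase A2 cleavage of quenched PED6 carried via bile; overnight exposure to compound and PED6 before scoring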); conditions: Zebrafish larvae PED6 lipid processing, fluorescence scoring; screened at 20 µM (by protocol)
Summary of the method: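 Test system – live zebrafish larvae aged 5-7 days, whole organism · Buffer or medium – E3 fish medium · Reagent – quenched phospholipase substrate PED6, 100 nM final, ingested by larvae · Doses – 20 µM single dose · Incubation – overnight compound and PED6 incubation · Technique – visual fluorescence microscopy scoring of gall bladder, gut · Read-out basis – visual per-well fluorescence inhibition score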

[9] = inhibitors of Chlamydomonas gravitaxis, primary screen, whole organism, Chlamydomonas reinhardtii, WT vs cilia-less mutant, absorbance, 96-well (AID 463189;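 active = inhibition at or above 50% relative to wild type and mutant plate controls; inactive = inhibition below 50%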;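 note: 0% = wild type cc124 cells in DMSO and 100% = ciliumless bld1 mutant cells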); conditions: OD600 absorbance, 2 days, at 10 µM, stronger effect = higher value
[10] = measured here: cell density z-score
[11] = measured here: nuclear c-Myc green intensity z-score
[12] = measured here: nuclear pErk red intensity z-score, stronger effect = higher value

| SMILES | cell count [1] | inhibition [1] | inhibition [2] | nuclei count [2] [%] | z-score [3, 10] | z-score [3, 11] | z-score [3, 12] | inhibition [4] | fluorescence slope [5] | NADPH fluorescence slope [6] | fluorescence slope [7] | outcome [8] | inhibition [9] |
| --- | --- | --- | --- | --- | --- | --- | --- | --- | --- | --- | --- | --- | --- |
| CCCSc1nnc(NC(=O)Nc2ccccc2)s1 | 655 | -20.6% (inactive) | -53.8% (inactive) | 184 | 0.599 | -1.15 | -0.322 | 5.35% (inactive) | -0.484 (inactive) | -5.4e-05 (inactive) | 0.00763 (inactive) | inactive | -6.45% (inactive) |
| CC(NC(=O)Nc1cccnc1)(C(F)(F)F)C(F)(F)F | 706 | -5.1% (inactive) | -177% (inactive) | 184 | 0.533 | -0.524 | 0.0759 | 7.93% (inactive) | -0.454 (inactive) | -0.000301 (inactive) | 0.00556 (inactive) | inactive | 0.542% (inactive) |
| CCCc1cc(NCCCCO)n2c(nc3ccccc32)c1C#N | 484 | -2.4% (inactive) | -67.8% (inactive) | 112 | -0.769 | -0.182 | 0.272 | 21.8% (inactive) | -0.238 (inactive) | -2.1e-05 (inactive) | 0.00464 (inactive) | inactive | 26.9% (inactive) |
| CCCCCOc1ccccc1C(=O)NCCCC(=O)O | 352 | -4.8% (inactive) | -57.4% (inactive) | 116 | 0.366 | -0.837 | 0.123 | 19.4% (inactive) | -0.463 (inactive) | -0.000126 (inactive) | 0.00541 (inactive) | inactive | 32.4% (inactive) |
| O=C(NCCCn1ccnc1)c1cccnc1 | 412 | -1% (inactive) | -143% (inactive) | 187 | -0.692 | 0.968 | -0.483 | 5.65% (inactive) | -0.459 (inactive) | -0.000144 (inactive) | 0.00592 (inactive) | inactive | 0.663% (inactive) |
| COc1ccccc1-n1c(N)c(C(=O)NCC2CCCO2)c2nc3ccccc3nc21 (centres undefined) | 630 | -11.8% (inactive) | -49.3% (inactive) | 160 | 1.5 | -1.96 | 0.209 | 14.7% (inactive) | -0.0437 (inactive) | 2e-05 (inactive) | 0.00576 (inactive) | inactive | 19.9% (inactive) |
| CCOc1ccc(N2C(=O)CC(N)C2=O)cc1 (centres undefined) | 726 | 11.3% (inactive) | 33.5% (inactive) | 123 | -0.139 | 1.28 | 0.161 | -13.3% (inactive) | -0.462 (inactive) | -5.8e-05 (inactive) | 0.00592 (inactive) | inactive | 19.4% (inactive) |
| Cc1cc(C)n(CC(=O)c2ccccc2)c(=O)c1C#N | 470 | -3.8% (inactive) | -112% (inactive) | 157 | -1.09 | 0.551 | 0.941 | -3.95% (inactive) | -0.432 (inactive) | -4.1e-05 (inactive) | 0.0047 (inactive) | inactive | -1.97% (inactive) |
| COc1cc(S(=O)(=O)N2CCN(C)CC2)c(OC)cc1Br | 616 | 13.9% (inactive) | -43.1% (inactive) | 114 | 0.0206 | -1.18 | -0.865 | 1.63% (inactive) | -0.424 (inactive) | -3.6e-05 (inactive) | 0.00502 (inactive) | inactive | 21% (inactive) |
| CCN(CC)CCN1C(=O)C(=O)/C(=C(/O)c2ccc(OC)cc2)C1c1ccco1 (centres undefined) | 710 | -1.4% (inactive) | 4.1% (inactive) | 163 | 0.167 | 0.629 | 0.173 | -7.67% (inactive) | -0.496 (inactive) | -6.6e-05 (inactive) | 0.00632 (inactive) | inactive | 5.19% (inactive) |
| CCC(CC)c1nc2cc(OC)c(OC)cc2c(=O)o1 | 581 | 0.1% (inactive) | -54% (inactive) | 126 | -1.01 | -1.15 | 0.697 | -4.59% (inactive) | -0.451 (inactive) | -0.000112 (inactive) | 0.00503 (inactive) | inactive | 0.563% (inactive) |
| CC12CN3CC(C)(CN(C1)C3c1ccc(Cl)cc1Cl)C2O (centres undefined) | 486 | -4% (inactive) | -90.6% (inactive) | 121 | -2.88 | 1.19 | -1.32 | -0.584% (inactive) | -0.52 (inactive) | -6.5e-05 (inactive) | 0.0049 (inactive) | inactive | -8.3% (inactive) |
| COC(=O)C(NC(=O)c1ccccc1)(Nc1nccs1)C(F)(F)F (centres undefined) | 677 | -5.5% (inactive) | -7.4% (inactive) | 159 | 1.36 | -0.846 | 0.224 | 22.1% (inactive) | -0.474 (inactive) | -2.6e-05 (inactive) | 0.00463 (inactive) | inactive | -5.27% (inactive) |
